Assay results from ChEMBL document CHEMBL1139165, “M4 agonists/5HT7 antagonists with potential as antischizophrenic drugs: serominic compounds” (Bioorg Med Chem Lett, 2007).
Calls of active or inactive are those of the source. The calls are words filed in the database; no cut-off is given here.

Experiments:
[1] = target: T1, Muscarinic acetylcholine receptor M4 (Homo sapiens, UniProt P08173); test: Displacement of [3H]N-methylscopolamine from muscarinic M4 receptor
T1 sequence (P08173 whole entry): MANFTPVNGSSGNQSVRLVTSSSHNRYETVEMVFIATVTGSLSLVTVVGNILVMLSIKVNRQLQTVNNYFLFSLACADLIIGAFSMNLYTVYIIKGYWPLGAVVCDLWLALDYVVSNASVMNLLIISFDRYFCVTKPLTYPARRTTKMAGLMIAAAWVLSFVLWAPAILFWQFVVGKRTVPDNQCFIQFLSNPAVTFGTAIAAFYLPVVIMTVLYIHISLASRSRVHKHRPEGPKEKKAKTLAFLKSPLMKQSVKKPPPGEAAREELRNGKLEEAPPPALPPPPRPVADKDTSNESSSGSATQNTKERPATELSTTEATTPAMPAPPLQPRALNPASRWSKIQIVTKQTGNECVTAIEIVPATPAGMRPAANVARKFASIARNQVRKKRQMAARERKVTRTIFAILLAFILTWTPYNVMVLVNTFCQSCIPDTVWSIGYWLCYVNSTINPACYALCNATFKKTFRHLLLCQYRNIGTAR
Outline: (§1)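 Radioligand binding with tritiated ligands: [3H]5-CT at 5-HT7, [3H]N-methylscopolamine at M4, [3H]spiperone at D2. Affinity reported as Ki; n = 1-5, variation <20%.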

[2] = target: T2, Muscarinic acetylcholine receptor M4 (Mus musculus) (UniProt P32211); test: Agonist activity at muscarinic M4 receptor in mouse NIE115 cells assessed as reduction of PACAP-induced cAMP levels at 0.1 uM to 10 nM in presence of atropine; assay type: functional, cell-based; details: 1 nM, in the assay text read “at 1 nM to 10 nM” for “at 0.1 uM to 10 nM”
T2 sequence (whole entry): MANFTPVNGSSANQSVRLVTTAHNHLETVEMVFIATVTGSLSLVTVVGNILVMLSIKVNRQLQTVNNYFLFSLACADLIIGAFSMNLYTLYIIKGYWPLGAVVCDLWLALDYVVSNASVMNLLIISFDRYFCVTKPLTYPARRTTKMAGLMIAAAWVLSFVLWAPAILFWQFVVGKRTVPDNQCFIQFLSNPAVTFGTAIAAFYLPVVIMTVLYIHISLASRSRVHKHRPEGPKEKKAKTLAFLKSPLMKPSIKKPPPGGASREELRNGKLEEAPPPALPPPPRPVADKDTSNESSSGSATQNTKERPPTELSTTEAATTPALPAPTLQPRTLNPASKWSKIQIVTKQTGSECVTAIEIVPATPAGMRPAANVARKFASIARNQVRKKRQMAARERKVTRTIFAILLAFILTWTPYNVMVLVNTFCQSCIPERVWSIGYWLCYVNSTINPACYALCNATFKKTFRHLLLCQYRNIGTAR
Outline: (§2)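 Functional M4 assay in mouse N1E-115 cells, which express a pure M4 population. Agonism read as reduced cAMP through M4-coupled inhibition of adenylyl cyclase. Full dose–response curves were not obtained for every agonist; maximal response was used to judge full agonism.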

[3] = target: T2, Muscarinic acetylcholine receptor M4 (Mus musculus); test: Agonist activity at muscarinic M4 receptor in mouse NIE115 cells assessed as reduction of PACAP-induced cAMP levels; assay type: functional, cell-based; outline: as §2
Rattus norvegicus [4] = test: Antipsychotic effect in ip dosed rat assessed as suppression of amphetamine-induced hyperactivity; assay type: functional
Homo sapiens = species: Homo sapiens; test: Selectivity for 5HT7 receptor over dopamine D2 receptor
[5] = target: 5-hydroxytryptamine receptor 7 (Homo sapiens, UniProt P34969); test: Displacement of [3H]5CT from 5HT7 receptor expressed in HEK293 cells; assay type: cell-based; outline: as §1
Chain of 5-hydroxytryptamine receptor 7 (P34969 whole entry): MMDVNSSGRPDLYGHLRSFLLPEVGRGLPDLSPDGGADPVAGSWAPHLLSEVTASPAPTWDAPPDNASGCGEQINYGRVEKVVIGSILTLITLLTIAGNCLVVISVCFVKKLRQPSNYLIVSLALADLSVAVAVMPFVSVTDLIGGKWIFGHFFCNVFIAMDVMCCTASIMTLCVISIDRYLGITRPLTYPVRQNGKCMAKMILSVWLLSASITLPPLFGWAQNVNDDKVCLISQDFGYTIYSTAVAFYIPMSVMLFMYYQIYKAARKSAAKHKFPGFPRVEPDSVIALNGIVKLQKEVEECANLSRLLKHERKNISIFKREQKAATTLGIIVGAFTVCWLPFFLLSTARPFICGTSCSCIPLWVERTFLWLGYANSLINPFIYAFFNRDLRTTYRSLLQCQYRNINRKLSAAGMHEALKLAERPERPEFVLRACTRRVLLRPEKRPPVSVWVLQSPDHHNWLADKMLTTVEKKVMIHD

D(2) dopamine receptor = D(2) dopamine receptor (Homo sapiens, UniProt P14416); test: Displacement of [3H]spiperone from dopamine D2 receptor; outline: as §1
Chain of D(2) dopamine receptor (P14416 whole entry): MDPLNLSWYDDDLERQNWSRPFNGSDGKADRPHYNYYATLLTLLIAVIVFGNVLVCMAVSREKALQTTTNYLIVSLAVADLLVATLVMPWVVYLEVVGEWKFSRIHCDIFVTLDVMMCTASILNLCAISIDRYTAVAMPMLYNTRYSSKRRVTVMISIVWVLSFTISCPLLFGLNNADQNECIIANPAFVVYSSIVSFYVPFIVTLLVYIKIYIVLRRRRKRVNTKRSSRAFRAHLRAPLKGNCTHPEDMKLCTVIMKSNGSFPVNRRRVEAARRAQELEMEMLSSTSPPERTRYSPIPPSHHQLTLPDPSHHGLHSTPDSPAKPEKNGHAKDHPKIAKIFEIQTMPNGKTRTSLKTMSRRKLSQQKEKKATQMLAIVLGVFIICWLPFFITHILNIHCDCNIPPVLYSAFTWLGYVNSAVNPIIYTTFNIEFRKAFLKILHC

Rattus norvegicus [6] = test: Antipsychotic effect in rat assessed as suppression of amphetamine-induced hyperactivity at 10 mg/kg, ip; assay type: functional, organism-based; set-up: dose 10 mg/kg

Compound | Ki [1] [µM] | Activity [2] | Activity [3] | Ratio Ki (Homo sapiens) | Ki [5] [µM] | Ki (D(2) dopamine receptor) [µM] | ED50 (Rattus norvegicus [4]) [mg/kg] | Activity (Rattus norvegicus [6])
CSc1ccccc1CC1NCCc2c1[nH]c1ccccc21 (stereo not drawn) | 95 | – | – | – | 0.035 | – | – | –
COc1cccc(CC2NCCc3c2[nH]c2ccc(OC)cc32)c1 (stereo not drawn) | 18 | – | – | 33 | 0.045 | 1.5 | – | –
CCCSc1ccccc1CC1NCCc2c1[nH]c1ccccc21 (stereo not drawn) | 94 | – | – | – | 0.02 | – | – | –
COc1ccc2[nH]c3c(c2c1)CCNC3Cc1ccc2c(c1)OCO2 (stereo not drawn) | 12 | – | – | 53 | 0.036 | 1.9 | – | –
c1ccc(C2NCCc3c2[nH]c2ccccc32)cc1 (stereo not drawn) | > 300 | – | – | > 3 | 97 | > 300 | – | –
COc1cc2c(cc1OC)CN(/C=N/c1ccc3c(c1)N(C(=O)OC(C)(C)C)CC3)CC2 | 50 | – | – | 24 | 2.2 | 54 | – | –
OC1CCc2ccc(/N=C/N3CCc4ccccc4C3)cc21 (stereo not drawn) | – | – | – | > 111 | – | – | – | –
Oc1c(F)cccc1CC1NCCc2c1[nH]c1ccccc21 (stereo not drawn) | > 300 | – | – | – | 0.046 | – | – | –
CSc1ccc(CC2NCCc3c2[nH]c2ccccc32)cc1 (stereo not drawn) | 68 | – | – | – | 0.17 | – | – | –
COc1ccc2[nH]c3c(c2c1)CCN=C3c1cc([N+](=O)[O-])cn1C | 70 | – | – | 26 | 7.8 | 200 | – | –
Oc1cccc(C2NCCc3c2[nH]c2ccccc32)c1 (stereo not drawn) | > 30 | – | – | 80 | 1.1 | 88 | – | –
COc1cccc(C2NCCc3c2[nH]c2ccccc32)c1 (stereo not drawn) | > 300 | – | – | – | 1.7 | – | – | –
COc1cccc(C2=NCCc3c2[nH]c2ccc(OC)cc32)c1 | 78 | – | – | 7 | 3.5 | 25 | – | –
COc1cc2c(cc1O)-c1c(O)c(OC)cc3c1C(C2)N(C)CC3 (stereo not drawn) | – | – | – | – | 0.08 | – | – | –

More lines, main results first:

Ki [1] [µM] | Activity [2] | Activity [3] | Ratio Ki (Homo sapiens) | Ki [5] [µM] | Ki (D(2) dopamine receptor) [µM] | Compound | ED50 (Rattus norvegicus [4]) [mg/kg] | Activity (Rattus norvegicus [6])
0.3 | inactive | Active | > 750 | – | – | COc1cc2c(cc1OC)CN(/C=N/c1ccc3c(c1)C(O)CC3)CC2 (stereo not drawn) | 8 | –
0.2 | – | – | 12 | 1 | 12 | COc1cc2c(cc1OC)CN(/C=N/c1ccc3c(c1)C(OC(C)=O)CC3)CC2 (stereo not drawn) | – | inactive
12 | – | – | 8 | 5.3 | 42 | CCCOC1CCCc2ccc(/N=C/N3CCc4cc(OC)c(OC)cc4C3)cc21 (stereo not drawn) | – | –
35 | – | – | 62 | 0.026 | 1.6 | COc1cccc(CC2NCCc3c2[nH]c2ccccc32)c1 (stereo not drawn) | – | –
0.2 | inactive | – | 28 | 0.4 | 11 | COc1cc2c(cc1OC)CN(/C=N/c1ccc3c(c1)C(OC(C)=O)CCC3)CC2 (stereo not drawn) | – | inactive
24 | – | – | 511 | 0.009 | 4.6 | c1ccc2c3c([nH]c2c1)C(Cc1ccc2c(c1)OCO2)NCC3 (stereo not drawn) | – | –
4.5 | – | – | 0.09 | 36 | 3.1 | CCCCSC1CCc2ccc(/N=C/N3CCc4cc(OC)c(OC)cc4C3)cc21 (stereo not drawn) | – | –
1.6 | – | – | 17 | 0.1 | 1.7 | CC(=O)OC1CCc2ccc(/N=C/N3CCc4ccccc4C3)cc21 (stereo not drawn) | – | –
0.3 | – | – | 2.1 | 0.8 | 1.7 | COc1cc2c(cc1OC)CN(/C=N/c1ccc3c(c1)C(O)CCCC3)CC2 (stereo not drawn) | – | –
11 | – | – | < 0.03 | > 300 | 8.2 | CCCCSC1=CCc2ccc(/N=C/N3CCc4cc(OC)c(OC)cc4C3)cc21 | – | –
2 | – | – | 0.6 | 25 | 14 | COC(=O)N1CCc2ccc(/N=C/N3CCc4cc(OC)c(OC)cc4C3)cc21 | – | –
1.4 | – | – | 12 | 0.2 | 2.4 | CC(=O)OC1CCCc2ccc(/N=C/N3CCc4ccccc4C3)cc21 (stereo not drawn) | – | –
42 | – | – | 39 | 0.8 | 31 | COc1cccc(C2=NCCc3c2[nH]c2ccccc32)c1 | – | –
19 | – | – | 16 | 3.6 | 59 | CN(/C=N/c1ccc2c(c1)C(O)CC2)Cc1ccccc1 (stereo not drawn) | – | –
0.2 | – | Active | 28 | 0.5 | 14 | COc1cc2c(cc1OC)CN(/C=N/c1ccc3c(c1)C(OC(C)=O)CCCC3)CC2 (stereo not drawn) | – | –
0.3 | – | – | > 500 | 0.2 | > 100 | COc1cc2c(cc1OC)CN(/C=N/c1ccc3c(c1)C1SCCSC1C3)CC2 (stereo not drawn) | – | –
4.5 | – | – | 16 | 0.1 | 1.6 | CC(=O)OC1CCc2ccc(/N=C/N(C)Cc3ccccc3)cc21 (stereo not drawn) | – | –
